Laboratory results taken from ChEMBL document CHEMBL3232924, “Synthesis and biological evaluation of novel bis-aromatic amides as novel PTP1B inhibitors” (Bioorg Med Chem Lett, 2014).
The source made the active and inactive calls. No cut-off for these calls is given here.

How the values were obtained:
[1] = molecular target: T1, Tyrosine-protein phosphatase non-receptor type 1 (Homo sapiens) (UniProt P18031); test: Inhibition of PTP1B (unknown origin) using pNPP as substrate at 20 ug/ml
T1 sequence (whole entry): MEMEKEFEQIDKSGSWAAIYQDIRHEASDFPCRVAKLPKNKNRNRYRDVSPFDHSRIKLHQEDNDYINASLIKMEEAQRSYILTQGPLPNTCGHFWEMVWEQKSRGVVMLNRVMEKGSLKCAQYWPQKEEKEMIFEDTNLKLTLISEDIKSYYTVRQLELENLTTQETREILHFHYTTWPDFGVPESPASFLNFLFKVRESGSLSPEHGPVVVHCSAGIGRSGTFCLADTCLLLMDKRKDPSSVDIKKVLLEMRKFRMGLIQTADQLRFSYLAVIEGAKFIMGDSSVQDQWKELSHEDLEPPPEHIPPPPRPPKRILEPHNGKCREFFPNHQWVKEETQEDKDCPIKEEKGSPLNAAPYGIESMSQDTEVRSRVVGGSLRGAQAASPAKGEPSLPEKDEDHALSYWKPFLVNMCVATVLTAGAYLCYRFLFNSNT

[2] = molecular target: T2, Tyrosine-protein phosphatase non-receptor type 1 (Homo sapiens, UniProt P18031); test: Inhibition of PTP1B (unknown origin) using pNPP as substrate
T2 sequence (P18031 whole entry): T1 sequence (whole entry)

[3] = molecular target: T3, Tyrosine-protein phosphatase non-receptor type 2 (Homo sapiens, UniProt P17706); test: Inhibition of TCPTP (unknown origin) using pNPP as substrate
T3 sequence (P17706 whole entry): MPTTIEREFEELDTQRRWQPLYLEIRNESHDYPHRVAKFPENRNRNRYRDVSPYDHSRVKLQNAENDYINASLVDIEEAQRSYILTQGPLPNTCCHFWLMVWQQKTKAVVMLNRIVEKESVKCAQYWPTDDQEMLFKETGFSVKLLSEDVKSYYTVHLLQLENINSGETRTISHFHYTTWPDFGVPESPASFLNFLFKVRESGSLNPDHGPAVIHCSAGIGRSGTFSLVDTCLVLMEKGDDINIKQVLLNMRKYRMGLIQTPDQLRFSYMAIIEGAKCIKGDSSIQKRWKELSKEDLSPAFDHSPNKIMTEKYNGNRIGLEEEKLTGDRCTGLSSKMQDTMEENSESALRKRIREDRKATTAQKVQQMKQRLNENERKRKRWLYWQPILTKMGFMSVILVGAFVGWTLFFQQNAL

[4] = molecular target: T4, Tyrosine-protein phosphatase non-receptor type 6 (Homo sapiens, UniProt P29350); test: Inhibition of SHP-1 (unknown origin) using 3-o-methylfluorescein phosphate as substrate
Summary of the method: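 SHP-1 activity was read with 3-O-methylfluorescein phosphate (OMFP) as substrate. IC50 was derived by regression analysis and given as mean ± SD of three replications.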

Homo sapiens = organism: Homo sapiens; test: Selectivity ratio of IC50 for TCPTP (unknown origin) to IC50 for PTP1B (unknown origin)
Summary of the method: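 Colorimetric assay with pNPP as substrate, run the same way for PTP1B and TCPTP. IC50 was obtained by regression analysis and reported as mean ± SD of three replications. The selectivity ratio is TCPTP IC50 divided by PTP1B IC50.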

[5] = molecular target: Receptor-type tyrosine-protein phosphatase F (Homo sapiens, UniProt P10586); test: Inhibition of LAR (unknown origin) using 3-o-methylfluorescein phosphate as substrate at 20 ug/ml
[6] = molecular target: T5, Tyrosine-protein phosphatase non-receptor type 11 (Homo sapiens) (UniProt Q06124); test: Inhibition of SHP-2 (unknown origin) using 3-o-methylfluorescein phosphate as substrate at 20 ug/ml
T5 sequence (whole entry): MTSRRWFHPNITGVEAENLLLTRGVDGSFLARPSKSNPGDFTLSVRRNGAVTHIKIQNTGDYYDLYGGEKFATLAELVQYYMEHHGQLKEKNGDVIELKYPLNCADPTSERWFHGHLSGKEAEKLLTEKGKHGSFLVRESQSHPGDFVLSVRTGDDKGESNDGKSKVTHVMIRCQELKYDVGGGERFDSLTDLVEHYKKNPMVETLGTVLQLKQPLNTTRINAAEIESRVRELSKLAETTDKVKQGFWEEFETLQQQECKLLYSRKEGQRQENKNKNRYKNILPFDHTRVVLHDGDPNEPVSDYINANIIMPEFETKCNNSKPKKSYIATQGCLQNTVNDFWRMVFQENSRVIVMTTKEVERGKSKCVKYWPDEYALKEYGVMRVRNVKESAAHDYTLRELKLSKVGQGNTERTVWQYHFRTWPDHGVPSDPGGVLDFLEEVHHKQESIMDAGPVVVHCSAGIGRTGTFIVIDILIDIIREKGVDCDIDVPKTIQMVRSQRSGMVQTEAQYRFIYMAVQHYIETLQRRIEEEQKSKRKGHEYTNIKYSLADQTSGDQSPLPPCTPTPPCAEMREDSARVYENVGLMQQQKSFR

[7] = molecular target: T4, Tyrosine-protein phosphatase non-receptor type 6; test: Inhibition of SHP-1 (unknown origin) using 3-o-methylfluorescein phosphate as substrate at 20 ug/ml
[8] = molecular target: T6, Tyrosine-protein phosphatase non-receptor type 2 (Homo sapiens) (UniProt P17706); test: Inhibition of TCPTP (unknown origin) using pNPP as substrate at 20 ug/ml
T6 sequence (whole entry): T3 sequence (P17706 whole entry)

CHO = test: Inhibition of PTP1B in CHO cells overexpressing human insulin receptor assessed as increase in insulin-stimulated tyrosine phosphorylation of insulin receptor beta at 5 to 20 uM by immunoblot analysis; format: cell-based; details: Cricetulus griseus
Summary of the method: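 CHO cells overexpressing human insulin receptor were treated with compound, with DMSO as negative control. Tyrosine-phosphorylated insulin receptor β was detected by immunoblot.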

[9] = molecular target: T1, Tyrosine-protein phosphatase non-receptor type 1 (Homo sapiens); test: Fast-binding inhibition of PTP1B (unknown origin) using pNPP as substrate
[10] = molecular target: T1, Tyrosine-protein phosphatase non-receptor type 1 (Homo sapiens); test: Competitive inhibition of PTP1B (unknown origin) using pNPP as substrate by Lineweaver-Burk plot analysis
Summary of the method: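 Kinetic analysis: initial velocities were measured across various pNPP concentrations at several fixed inhibitor concentrations. Inhibition mode was assigned from Lineweaver–Burk double-reciprocal plots.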

[11] = molecular target: T7, Tyrosine-protein phosphatase non-receptor type 11 (Homo sapiens, UniProt Q06124); test: Inhibition of SHP-2 (unknown origin) using 3-o-methylfluorescein phosphate as substrate
T7 sequence (Q06124 whole entry): T5 sequence (whole entry)
Summary of the method: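 Phosphatase activity was measured with 3-O-methylfluorescein phosphate (OMFP) as substrate, in the same assay format used for SHP-1. IC50 was obtained by regression analysis and reported as mean ± SD of three replicates.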

T4 sequence (P29350 whole entry): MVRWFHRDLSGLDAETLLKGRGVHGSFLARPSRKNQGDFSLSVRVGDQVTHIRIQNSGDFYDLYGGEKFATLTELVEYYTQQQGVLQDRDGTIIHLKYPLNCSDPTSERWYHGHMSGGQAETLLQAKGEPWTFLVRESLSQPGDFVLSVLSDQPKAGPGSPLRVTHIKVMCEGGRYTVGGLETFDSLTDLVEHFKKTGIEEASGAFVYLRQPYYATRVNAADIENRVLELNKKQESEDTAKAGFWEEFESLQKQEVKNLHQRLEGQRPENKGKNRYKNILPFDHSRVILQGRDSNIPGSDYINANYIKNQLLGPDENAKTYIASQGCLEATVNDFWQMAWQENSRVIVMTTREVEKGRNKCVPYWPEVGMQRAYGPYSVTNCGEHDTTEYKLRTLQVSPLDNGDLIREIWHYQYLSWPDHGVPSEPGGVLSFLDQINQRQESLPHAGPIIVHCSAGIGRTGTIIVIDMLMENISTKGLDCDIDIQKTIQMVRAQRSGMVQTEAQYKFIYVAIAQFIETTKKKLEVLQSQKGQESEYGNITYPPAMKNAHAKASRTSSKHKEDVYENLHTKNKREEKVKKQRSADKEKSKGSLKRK
Chain of Receptor-type tyrosine-protein phosphatase F (P10586 whole entry): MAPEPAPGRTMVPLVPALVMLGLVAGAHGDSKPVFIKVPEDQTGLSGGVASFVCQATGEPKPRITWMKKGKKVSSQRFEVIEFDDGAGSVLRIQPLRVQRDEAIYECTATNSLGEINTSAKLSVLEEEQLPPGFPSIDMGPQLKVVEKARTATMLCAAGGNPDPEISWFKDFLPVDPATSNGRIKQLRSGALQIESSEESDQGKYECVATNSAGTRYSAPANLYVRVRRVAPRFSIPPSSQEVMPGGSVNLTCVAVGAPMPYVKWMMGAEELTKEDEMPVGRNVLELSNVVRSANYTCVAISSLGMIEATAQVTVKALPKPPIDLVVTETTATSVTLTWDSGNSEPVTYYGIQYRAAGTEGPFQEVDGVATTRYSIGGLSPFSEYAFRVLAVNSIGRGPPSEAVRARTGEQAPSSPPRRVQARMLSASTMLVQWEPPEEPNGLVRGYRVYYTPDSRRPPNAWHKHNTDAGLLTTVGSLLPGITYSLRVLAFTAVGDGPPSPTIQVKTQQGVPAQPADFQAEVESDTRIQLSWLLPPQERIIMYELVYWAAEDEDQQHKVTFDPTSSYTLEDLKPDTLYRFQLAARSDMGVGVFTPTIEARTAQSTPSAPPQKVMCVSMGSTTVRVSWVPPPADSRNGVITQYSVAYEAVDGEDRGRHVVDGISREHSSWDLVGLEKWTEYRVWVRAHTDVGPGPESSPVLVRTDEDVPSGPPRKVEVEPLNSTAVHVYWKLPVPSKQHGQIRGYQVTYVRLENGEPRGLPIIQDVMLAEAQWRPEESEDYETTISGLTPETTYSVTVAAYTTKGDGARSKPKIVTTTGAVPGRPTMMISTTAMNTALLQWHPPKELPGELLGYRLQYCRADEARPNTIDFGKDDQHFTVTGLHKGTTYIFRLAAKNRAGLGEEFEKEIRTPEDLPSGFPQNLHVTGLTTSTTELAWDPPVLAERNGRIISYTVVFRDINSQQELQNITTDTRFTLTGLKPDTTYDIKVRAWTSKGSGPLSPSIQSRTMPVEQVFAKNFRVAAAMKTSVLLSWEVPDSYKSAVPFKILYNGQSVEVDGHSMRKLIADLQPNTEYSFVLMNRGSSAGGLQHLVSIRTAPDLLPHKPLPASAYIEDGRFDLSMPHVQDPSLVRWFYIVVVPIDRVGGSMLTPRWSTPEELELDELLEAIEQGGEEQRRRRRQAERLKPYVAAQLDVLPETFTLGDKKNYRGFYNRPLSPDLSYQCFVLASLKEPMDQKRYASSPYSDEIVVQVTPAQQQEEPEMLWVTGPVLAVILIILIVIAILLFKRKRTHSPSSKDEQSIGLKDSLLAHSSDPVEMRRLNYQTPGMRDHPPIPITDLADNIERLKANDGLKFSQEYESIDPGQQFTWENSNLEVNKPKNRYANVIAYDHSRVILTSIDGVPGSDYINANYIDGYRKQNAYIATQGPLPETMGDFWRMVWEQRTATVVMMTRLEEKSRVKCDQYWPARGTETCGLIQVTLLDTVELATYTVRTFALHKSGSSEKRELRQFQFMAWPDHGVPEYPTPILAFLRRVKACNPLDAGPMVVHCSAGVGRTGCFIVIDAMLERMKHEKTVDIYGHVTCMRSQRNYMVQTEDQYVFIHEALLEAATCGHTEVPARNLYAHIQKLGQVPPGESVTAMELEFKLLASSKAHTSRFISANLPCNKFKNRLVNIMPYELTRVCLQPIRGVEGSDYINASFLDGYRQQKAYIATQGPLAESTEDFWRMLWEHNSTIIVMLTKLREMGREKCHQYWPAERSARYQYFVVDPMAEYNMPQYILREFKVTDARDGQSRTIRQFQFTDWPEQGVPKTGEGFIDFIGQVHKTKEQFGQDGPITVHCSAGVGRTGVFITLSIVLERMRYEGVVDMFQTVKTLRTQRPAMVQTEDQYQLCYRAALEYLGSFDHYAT

Row | Molecule | inhibition [1] | IC50 [2] | inhibition [5] | other results
1 | COC(=O)c1ccc(-c2ccc(N)cc2)cc1 | 31.5% | – | – | –
2 | O=C(Nc1ccc(-c2ccc(NC(=O)C3CCN(C(=O)C4CCCCC4)CC3)cc2)cc1)C1CCN(C(=O)C2CCCCC2)CC1 | 61% | 14.6 µM | – | –
3 | CC(C)(C)OC(=O)N1CCC[C@H]1C(=O)Nc1ccc(-c2ccc(NC(=O)[C@@H]3CCCN3C(=O)OC(C)(C)C)cc2)cc1 | 43.5% | – | – | –
4 | O=C(Nc1ccc(-c2ccc(NC(=O)c3ccco3)cc2)cc1)c1ccco1 | – | 19.3 µM | < 50% | IC50 [3]: 51 µM; IC50 [4]: 38.8 µM; Ratio IC50 (Homo sapiens): 2.64
5 | CC(C)CC(=O)Nc1ccc(-c2ccc(NC(=O)CC(C)C)cn2)cc1 | 58.1% | 26.5 µM | – | –
6 | CC(C)CC(=O)Nc1ccc(-c2ccc(NC(=O)CC(C)C)cc2)cc1 | 90.7% | 16.5 µM | – | –
7 | CC(C)(C)OC(=O)N1CCC(C(=O)Nc2ccc(-c3ccc(NC(=O)C4CCN(C(=O)OC(C)(C)C)CC4)cc3)cc2)CC1 | 71.1% | 9.5 µM | < 50% | inhibition [6]: < 50%; IC50 [3]: 21.2 µM; IC50 [4]: 18.2 µM; Ratio IC50 (Homo sapiens): 2.23
8 | O=C(Nc1ccc(-c2ccc(NC(=O)C3CCN(C(=O)c4ccc(F)cc4)CC3)cc2)cc1)C1CCN(C(=O)c2ccc(F)cc2)CC1 | 95.3% | 5.04 µM | < 50% | inhibition [6]: < 50%; inhibition [7]: < 50%; inhibition [8]: < 50%
9 | O=C(Nc1ccc(-c2ccc(NC(=O)C3CCCCC3)cn2)cc1)C1CCCCC1 | 82.1% | 7.14 µM | < 50% | inhibition [6]: < 50%; IC50 [3]: 22.9 µM; Ratio IC50 (Homo sapiens): 3.2; inhibition [7]: < 50%
10 | O=C(Nc1ccccc1)c1ccc(-c2ccc(C(=O)Nc3ccccc3)cc2)cc1 | 62.8% | 18.5 µM | – | –
11 | O=C(Nc1ccc(-c2ccc(NC(=O)C3CCN(C(=O)c4ccco4)CC3)cc2)cc1)C1CCN(C(=O)c2ccco2)CC1 | 94% | 2.34 µM | < 50% | inhibition [6]: < 50%; inhibition (CHO): Active; IC50 [3]: 12.4 µM; inhibition [9]: Active; Ratio IC50 (Homo sapiens): 5.29; inhibition [7]: < 50%; inhibition [10]: Active
12 | O=C(Nc1ccc(-c2ccc(C(=O)Nc3ccccc3)cc2)cc1)c1ccccc1 | 81.2% | 4.61 µM | < 50% | inhibition [6]: < 50%; inhibition [7]: < 50%; inhibition [8]: < 50%
13 | O=C(Nc1ccc(F)cc1)c1ccc(-c2ccc(C(=O)Nc3ccc(F)cc3)cc2)cc1 | 7.92% | – | – | –
14 | COc1cc(C(=O)Nc2ccc(-c3ccc(NC(=O)c4cc(OC)c(OC)c(OC)c4)cc3)cc2)cc(OC)c1OC | 47.4% | – | – | –
15 | O=C(Nc1ccc(-c2ccc(NC(=O)c3ccc(F)cc3)cn2)cc1)c1ccc(F)cc1 | 71% | 5.96 µM | < 50% | IC50 [4]: 17.8 µM; inhibition [8]: < 50%
16 | O=C(Nc1ccc(-c2ccc(NC(=O)c3ccc(F)cc3)cc2)cc1)c1ccc(F)cc1 | 98.6% | 19 µM | – | –
17 | O=C(Nc1ccc(-c2ccc(NC(=O)[C@@H]3CCCN3)cc2)cc1)[C@@H]1CCCN1 | 0.7% | – | – | –
18 | O=C(Nc1ccc(-c2ccc(NC(=O)C3CCCCC3)cc2)cc1)C1CCCCC1 | 84.6% | 12.5 µM | – | –
19 | COC(=O)c1ccc(-c2ccc(NC(=O)c3ccccc3)cc2)cc1 | 69.4% | 10.2 µM | – | –
20 | O=C(Nc1ccc(-c2ccc(NC(=O)C3CCNCC3)cc2)cc1)C1CCNCC1 | 10.3% | – | – | –
21 | O=C(Nc1ccc(-c2ccc(NC(=O)c3ccccc3)cn2)cc1)c1ccccc1 | 83.9% | 5.37 µM | < 50% | inhibition [6]: < 50%; IC50 [3]: 26.2 µM; Ratio IC50 (Homo sapiens): 4.87; inhibition [7]: < 50%
22 | O=C(Nc1ccc(-c2ccc(NC(=O)c3cccs3)cc2)cc1)c1cccs1 | 38.1% | – | – | –
23 | O=C(Nc1ccc(-c2ccc(NC(=O)c3ccccc3)cc2)cc1)c1ccccc1 | 95.2% | 12 µM | – | –
24 | COc1ccc(C(=O)Nc2ccc(-c3ccc(NC(=O)c4ccc(OC)cc4)cc3)cc2)cc1 | 11.9% | – | – | –
25 | O=C(Nc1ccc(-c2ccc(NC(=O)c3ccco3)cn2)cc1)c1ccco1 | 86.4% | 11.1 µM | – | –
26 | O=C(Nc1ccc(-c2ccc(NC(=O)C3CCN(C(=O)c4ccccc4)CC3)cc2)cc1)C1CCN(C(=O)c2ccccc2)CC1 | 94.1% | 2.65 µM | < 50% | inhibition [6]: < 50%; IC50 [3]: 7.62 µM; Ratio IC50 (Homo sapiens): 2.88; inhibition [7]: < 50%
27 | SODIUM ORTHOVANAD | – | – | – | IC50 [4]: 17.8 µM; IC50 [11]: 34.7 µM
28 | CC(C)CC(=O)N1CCC(C(=O)Nc2ccc(-c3ccc(NC(=O)C4CCN(C(=O)CC(C)C)CC4)cc3)cc2)CC1 | 70% | 12.2 µM | – | –
